Measured values published in ChEMBL document CHEMBL4261561, “Thiosemicarbazone-based selective proliferation inactivators inhibit gastric cancer cell growth, invasion, and migration” (Medchemcomm, 2017).

Assays:
Type in all cases: functional, cell-based
SMMC-7721 = assay: Antiproliferative activity against human SMMC7721 cells after 72 hrs by MTT assay; details: SMMC-7721, 72 h
Outline: (§1)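 Exponentially growing cells were seeded at about 3×10^3 per well and left 24 h, then given fresh medium with a range of compound concentrations for 72 h. MTT solution (5 mg/mL) was added for another 4 h. Medium was removed, formazan was dissolved in DMSO, and absorbance was read at 570 nm. IC50 was derived statistically.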

MCF7 = assay: Antiproliferative activity against human MCF7 cells after 72 hrs by MTT assay; details: MCF7, 72 h; outline: as §1
MGC-803 = assay: Antiproliferative activity against human MGC803 cells after 72 hrs by MTT assay; details: MGC-803, 72 h; outline: as §1

IC50 (SMMC-7721) | IC50 (MCF7) | IC50 (MGC-803) | Structure (SMILES)
> 64 µM | > 64 µM | > 64 µM | C/C(=N\NC(=S)N1CCOCC1)c1ccc(O)cc1
32.6 µM | > 64 µM | 20.4 µM | Oc1c(Br)cc(Br)cc1/C=N/NC(=S)N1CCOCC1
27.3 µM | 41.9 µM | 10.2 µM | CC(C)(C)OC(=O)N1CCN(C(=S)N/N=C/c2ccccc2O)CC1
38.3 µM | > 64 µM | 56.1 µM | COc1ccc(/C=N/NC(=S)N2CCOCC2)c(O)c1
> 64 µM | 44.6 µM | 32.6 µM | C/C(=N\NC(=S)N1CCOCC1)c1ccccc1
37.3 µM | > 64 µM | 29.2 µM | Oc1ccccc1/C=N/NC(=S)N1CCOCC1
> 64 µM | > 64 µM | > 64 µM | C/C(=N\NC(=S)N1CCOCC1)c1cccc(O)c1
35.3 µM | > 64 µM | 16.3 µM | Oc1ccc(Cl)cc1/C=N/NC(=S)N1CCOCC1
> 64 µM | 29.2 µM | 3.06 µM | C/C(=N\NC(=S)N1CCOCC1)c1cc(Cl)ccc1O
